The record followed here is paper PMC2900601 (Cell, 2009).

Substitutions are numbered along the chain they refer to. Like-named read-outs stand apart in the source and are kept apart here. Where no end group is shown, it is not given here. [ ]: non-standard residue; d: D form. pT = C[C@@H](OP(=O)(O)O)[C@H](N)C(=O)O; pS = N[C@@H](COP(=O)(O)O)C(=O)O

Test [1] has as its target Schizosaccharomyces pombe Nbs1 N-terminal FHA/BRCT-repeat fragment (1-324) (Schizosaccharomyces pombe) (UniProt O43070). Put plainly: ITC. (In general: In ITC the heat of successive injections is recorded.)
Test [2] addresses human Nbs1 N-terminal FHA/BRCT-repeat fragment (1-382) (human) (UniProt O60934). Put plainly: ITC.
The target in test [3] is T1, spNbs1 FHA/BRCT2 region (1-324) (Schizosaccharomyces pombe, UniProt O43070).
T1 sequence (O43070 1-324): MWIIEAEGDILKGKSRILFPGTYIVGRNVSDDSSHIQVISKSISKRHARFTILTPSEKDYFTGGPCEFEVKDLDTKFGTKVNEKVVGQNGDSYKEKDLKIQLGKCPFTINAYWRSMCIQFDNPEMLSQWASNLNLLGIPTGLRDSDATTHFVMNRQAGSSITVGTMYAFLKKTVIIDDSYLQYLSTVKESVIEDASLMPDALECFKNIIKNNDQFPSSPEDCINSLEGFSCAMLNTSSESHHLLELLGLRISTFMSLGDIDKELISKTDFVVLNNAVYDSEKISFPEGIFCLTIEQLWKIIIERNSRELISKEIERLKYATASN
Put plainly: ITC of phosphopeptides with wild-type spNbs1 N-terminal fragment. Format: binding. A digest of the protocol: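 Purified recombinant […] N-terminal fragment of S. pombe Nbs1 titrated by ITC with the same Mdc1 phosphothreonine peptide used for the human protein. An unphosphorylated peptide of identical sequence was also tested. Affinity was derived from the titration.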

The target of test [4] is T2, human Nbs1 (hNbs1) FHA/BRCT fragment (1-382) (Homo sapiens, UniProt O60934).
T2 sequence (O60934 1-382): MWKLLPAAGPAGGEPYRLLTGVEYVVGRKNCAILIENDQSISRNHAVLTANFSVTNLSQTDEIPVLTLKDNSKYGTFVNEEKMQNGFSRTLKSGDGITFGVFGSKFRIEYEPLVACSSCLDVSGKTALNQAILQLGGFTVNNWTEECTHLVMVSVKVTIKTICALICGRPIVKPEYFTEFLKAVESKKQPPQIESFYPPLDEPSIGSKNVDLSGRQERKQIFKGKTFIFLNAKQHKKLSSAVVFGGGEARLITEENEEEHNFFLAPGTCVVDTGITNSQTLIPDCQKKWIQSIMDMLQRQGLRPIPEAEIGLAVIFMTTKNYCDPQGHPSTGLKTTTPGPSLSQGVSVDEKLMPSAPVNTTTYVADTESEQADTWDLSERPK
The experiment in a line: ITC of phosphopeptides with wild-type hNbs1 N-terminal fragment. In kind it is binding.

For test [5], the target named is T3, human Nbs1 N-terminal FHA/BRCT-repeat fragment (1-382) (human, UniProt O60934 1-382).
T3 sequence: T2 sequence (O60934 1-382)
The experiment in a line: ITC.

A further test deals with T4, hNbs1 (1-382) K160M (human, UniProt O60934 1-382, K160M).
T4 sequence: T2 sequence (O60934 1-382) with K160M
Put plainly: ITC.

The next test concerns the target T5, hNbs1 (1-382) R28A (human, UniProt O60934 1-382, R28A).
T5 sequence: T2 sequence (O60934 1-382) with R28A
Put plainly: ITC.

The target of a further test is T6, hNbs1 (1-382) S42A (human, UniProt O60934 1-382, S42A).
T6 sequence: T2 sequence (O60934 1-382) with S42A
Put plainly: ITC.

The next test concerns the target T7, spNbs1 (1-324) R27A (Schizosaccharomyces pombe, UniProt O43070 1-324, R27A).
T7 sequence: T1 sequence (O43070 1-324) with R27A
The experiment in a line: ITC.

Regarding “Ctp1 Site 1 di-phosphorylated peptide (pSer-77/pThr-79)”, in [1], the fold weaker binding than the di-phosphorylated Site 2 peptide was 30 fold. “Ctp1 Site 1 peptide phosphorylated only on pThr-79”: the fold weaker binding than the di-phosphorylated Site 1 peptide in test [1] turned out to be 8 fold.

What is called Kd is the free concentration of one partner at which half of the binding sites on the other are occupied at equilibrium, for simple one-to-one binding. In [1], “Ctp1 Site 2 di-phosphorylated peptide (pSer-87 and pThr-89)” had a Kd of 50 nM.

With “Ctp1 Site 2 peptide phosphorylated only on pThr-89”, in [1], the fold weaker binding than the di-phosphorylated Site 2 peptide stood at 10 fold.

Consider “Ctp1 peptide containing singly phosphorylated Thr-78”, for which the Kd in test [1] amounted to 200 nM. In test [2], Mdc1 SDpTD mono-phosphorylated peptide displayed a fold reduced affinity against the di-phosphorylated Mdc1 peptide of 17 fold.

Usually stoichiometry N stands for the number of molecules, sites or subunits per partner or assembly. Take “Mdc1 pSDpTD motif di-phosphorylated peptide (Mdc1 residues 325-336) (from UniProt Q14676 325-336)”: the Kd worked out at 500 nM in test [1] and 1000 nM in [2]. The molecule further yielded a stoichiometry N in test [2] of over 1. With “pSDTD: Mdc1 peptide of the same sequence in which the threonine was not phosphorylated (GFID[pS]DTDAEEE)”, the “binding to spNbs1 (in words)” value in test [3] is “neither spNbs1 nor hNbs1 bound”. For the same molecule, the “binding to hNbs1 (in words)” value in [4] is reported as “neither spNbs1 nor hNbs1 bound”; in test [4] (listed as mono-phosphorylated pSDTD), “lack of hNbs1 interactions”. Take FID[pS]D[pT]DVEEE [di-phosphorylated peptide with a core consensus of all six Mdc1 motifs (FIDpSDpTDVEEE)]: in test [5], the “stoichiometry N” value was over 1. The “fold reduction of stoichiometry against wild-type hNbs1” value with hNbs1 (1-382) K160M, with hNbs1 (1-382) R28A and in the test with hNbs1 (1-382) S42A was about 2 fold in each case.

For the molecule GFID[pS]D[pT]DAEEE [Mdc1 pSDpTD motif di-phosphorylated peptide (Mdc1 residues 325-336)], the “fold reduction of apparent binding affinity against wild-type spNbs1” value with spNbs1 (1-324) R27A is about 100 fold.
